Test results reported in publication PMC6170741 (Investigational new drugs, 2018).

Columns and labels:
[1] = Single dose plasma pharmacokinetics in patients; assay type: in vivo, human; conditions: for Tmax: human, plasma, po, across all doses and regimens
How it was run: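 Fasted patients took one oral capsule dose (Cycle 0) before repeat dosing began. Drug was quantified by liquid-liquid extraction and HPLC-MS/MS (range 1–1000 ng/mL; LLOQ 1.00 ng/mL). Non-compartmental analysis gave AUC(0–24) and Cmax, and variability was expressed as CV%.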

AKT3 = conditions: read-out: AKT3 Ki*; cited from earlier work
[2] = Repeat dose plasma pharmacokinetics in patients; assay type: in vivo, human
How it was run: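 Fasted patients took oral capsules once daily. Steady-state plasma was sampled up to 24 h post-dose on day 8 (10 and 20 mg cohorts), day 15 (40–150 mg cohorts), day 7 (7-on/7-off) or day 22 (t.i.w.). Dose-reduced patients were sampled at the new dose. Drug was measured by liquid-liquid extraction and HPLC-MS/MS (validated 1–1000 ng/mL; LLOQ 1.00 ng/mL). Parameters were derived non-compartmentally.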

[3] = test system: blood glucose and insulin levels; experiment: Pharmacodynamics: insulin after standardized meal, 1,5-anhydroglucitol; assay type: in vivo, human
AKT1 = conditions: read-out: AKT1 Ki*; cited from earlier work
[4] = test system: patients with solid tumors; experiment: Phase I safety and tolerability; assay type: in vivo
[5] = test system: patients with solid tumors; experiment: Clinical activity; assay type: in vivo, human
[6] = 75 mg, continuous daily regimen
[7] = repeat dose, 75 mg, continuous daily regimen
[8] = any cause, all cohorts, N = 77, CTCAE v3.0

Cn1ncc(Cl)c1-c1cc(C(=O)N[C@H](CN)Cc2ccc(F)c(F)c2)oc1Cl [GSK2141795]
mean variability (CV%) in exposure, AUC(0–24) [1, 6]: 37%
mean variability (CV%) in exposure, Cmax [1, 6]: 62%
Tmax ([1]; Tmax, majority): 2 to 4 h
Tmax ([1]; median time to maximal concentration (Tmax)): 3 to 8 h
Ki (AKT3): 1.5 nM
time to reach steady-state ([2]; continuous qd dosing): approximately 14 days
concentration at 24 h ([2]; human, plasma, oral, 20 mg, C24, repeat dose 20 mg once daily (n = 1), day 8): 42.1 ng/mL
Cmax ([2]; human, plasma, oral, 20 mg, Cmax, repeat dose 20 mg once daily (n = 1), day 8): 90.3 ng/mL
Tmax ([2]; human, plasma, oral, 20 mg, Tmax, repeat dose 20 mg once daily (n = 1), day 8): 3 h
Tmax ([2]; human, plasma, oral, median Tmax, repeat dose, generally): 2 to 4 h
CV% in exposure, AUC(0–24) [2, 7]: 52%
CV% in exposure, Cmax [2, 7]: 50%
insulin levels following a standardized meal, day 15 compared with screening ([3]; 5 patients with matched insulin samples, cycle 1 day 15): Three of the five patients had two-fold greater insulin levels
association of decreased 1,5-AG with GSK2141795 concentrations ([3]; screening vs steady state, linear regression): this association was not consistent across the study or across tumor types
Ki (AKT1): 0.066 nM
DLTs ([4]; 75 mg qd 7-on/7-off cohort): No DLTs
DLTs ([4]; 75 mg t.i.w. cohort): No DLTs
DLTs ([4]; 100 mg qd 7-on/7-off cohort): Two DLTs, grade 3 hyperglycemia and grade 3 rash
DLTs ([4]; 100 mg qd cohort (exceeded the MTD)): two DLTs, including grade 1 stomatitis that did not resolve, leading to a treatment delay of >14 days, as well as grade 4 hypoglycemia
DLTs ([4]; 100 mg t.i.w. cohort): No DLTs
DLTs ([4]; 150 mg qd cohort (exceeded the MTD)): two DLTs of grade 3 hyperglycemia
maximum tolerated dose (MTD) ([4]; 7-on/7-off schedule): 75 mg
hyperglycemia, patients ([4]; all cohorts): 22%
rash, patients ([4]; all cohorts): 22%
patients with DLTs ([4]; all cohorts, cycle 1): 7 patients
Abdominal pain, Grade 1 [4, 8]: 13 (17) n (%)
Abdominal pain, Grade 2 [4, 8]: 4 (5) n (%)
Abdominal pain, Grade 3 [4, 8]: 3 (4) n (%)
Abdominal pain, Grade 4 [4, 8]: 0 n (%)
Abdominal pain, Total [4, 8]: 20 (26) n (%)
Back pain, Grade 1 [4, 8]: 11 (14) n (%)
Back pain, Grade 2 [4, 8]: 3 (4) n (%)
Back pain, Grade 3 [4, 8]: 1 (1) n (%)
Back pain, Grade 4 [4, 8]: 0 n (%)
Back pain, Total [4, 8]: 15 (19) n (%)
Constipation, Grade 1 [4, 8]: 14 (18) n (%)
Constipation, Grade 2 [4, 8]: 3 (4) n (%)
Constipation, Grade 3 [4, 8]: 0 n (%)
Constipation, Grade 4 [4, 8]: 0 n (%)
Constipation, Total [4, 8]: 17 (22) n (%)
Cough, Grade 1 [4, 8]: 9 (12) n (%)
Cough, Grade 2 [4, 8]: 0 n (%)
Cough, Grade 3 [4, 8]: 0 n (%)
Cough, Grade 4 [4, 8]: 0 n (%)
Cough, Total [4, 8]: 9 (12) n (%)
Decreased appetite, Grade 1 [4, 8]: 23 (30) n (%)
Decreased appetite, Grade 2 [4, 8]: 6 (8) n (%)
Decreased appetite, Grade 3 [4, 8]: 0 n (%)
Decreased appetite, Grade 4 [4, 8]: 1 (1) n (%)
Decreased appetite, Total [4, 8]: 30 (39) n (%)
Diarrhea, Grade 1 [4, 8]: 33 (43) n (%)
Diarrhea, Grade 2 [4, 8]: 13 (17) n (%)
Diarrhea, Grade 3 [4, 8]: 3 (4) n (%)
Diarrhea, Grade 4 [4, 8]: 0 n (%)
Diarrhea, Total [4, 8]: 49 (64) n (%)
Dizziness, Grade 1 [4, 8]: 12 (16) n (%)
Dizziness, Grade 2 [4, 8]: 0 n (%)
Dizziness, Grade 3 [4, 8]: 0 n (%)
Dizziness, Grade 4 [4, 8]: 0 n (%)
Dizziness, Total [4, 8]: 12 (16) n (%)
Dysgeusia, Grade 1 [4, 8]: 7 (9) n (%)
Dysgeusia, Grade 2 [4, 8]: 1 (1) n (%)
Dysgeusia, Grade 3 [4, 8]: 0 n (%)
Dysgeusia, Grade 4 [4, 8]: 0 n (%)
Dysgeusia, Total [4, 8]: 8 (10) n (%)
Dyspnea, Grade 1 [4, 8]: 10 (13) n (%)
Dyspnea, Grade 2 [4, 8]: 3 (4) n (%)
Dyspnea, Grade 3 [4, 8]: 2 (3) n (%)
Dyspnea, Grade 4 [4, 8]: 0 n (%)
Dyspnea, Total [4, 8]: 15 (19) n (%)
Fatigue, Grade 1 [4, 8]: 21 (27) n (%)
Fatigue, Grade 2 [4, 8]: 16 (21) n (%)
Fatigue, Grade 3 [4, 8]: 0 n (%)
Fatigue, Grade 4 [4, 8]: 1 (1) n (%)
Fatigue, Total [4, 8]: 38 (49) n (%)
Headache, Grade 1 [4, 8]: 7 (9) n (%)
Headache, Grade 2 [4, 8]: 0 n (%)
Headache, Grade 3 [4, 8]: 1 (1) n (%)
Headache, Grade 4 [4, 8]: 1 (1) n (%)
Headache, Total [4, 8]: 9 (12) n (%)
Hyperglycemia, Grade 1 [4, 8]: 2 (3) n (%)
Hyperglycemia, Grade 2 [4, 8]: 9 (12) n (%)
Hyperglycemia, Grade 3 [4, 8]: 5 (6) n (%)
Hyperglycemia, Grade 4 [4, 8]: 1 (1) n (%)
Hyperglycemia, Total [4, 8]: 17 (22) n (%)
Mucosal inflammation, Grade 1 [4, 8]: 7 (9) n (%)
Mucosal inflammation, Grade 2 [4, 8]: 1 (1) n (%)
Mucosal inflammation, Grade 3 [4, 8]: 0 n (%)
Mucosal inflammation, Grade 4 [4, 8]: 0 n (%)
Mucosal inflammation, Total [4, 8]: 8 (10) n (%)
Nausea, Grade 1 [4, 8]: 42 (55) n (%)
Nausea, Grade 2 [4, 8]: 4 (5) n (%)
Nausea, Grade 3 [4, 8]: 1 (1) n (%)
Nausea, Grade 4 [4, 8]: 0 n (%)
Nausea, Total [4, 8]: 47 (61) n (%)
Peripheral edema, Grade 1 [4, 8]: 9 (12) n (%)
Peripheral edema, Grade 2 [4, 8]: 0 n (%)
Peripheral edema, Grade 3 [4, 8]: 0 n (%)
Peripheral edema, Grade 4 [4, 8]: 0 n (%)
Peripheral edema, Total [4, 8]: 9 (12) n (%)
Pyrexia, Grade 1 [4, 8]: 10 (13) n (%)
Pyrexia, Grade 2 [4, 8]: 2 (3) n (%)
Pyrexia, Grade 3 [4, 8]: 0 n (%)
Pyrexia, Grade 4 [4, 8]: 0 n (%)
Pyrexia, Total [4, 8]: 12 (16) n (%)
Rash, Grade 1 [4, 8]: 8 (10) n (%)
Rash, Grade 2 [4, 8]: 8 (10) n (%)
Rash, Grade 3 [4, 8]: 1 (1) n (%)
Rash, Grade 4 [4, 8]: 0 n (%)
Rash, Total [4, 8]: 17 (22) n (%)
Urinary tract infection, Grade 1 [4, 8]: 6 (8) n (%)
Urinary tract infection, Grade 2 [4, 8]: 6 (8) n (%)
Urinary tract infection, Grade 3 [4, 8]: 0 n (%)
Urinary tract infection, Grade 4 [4, 8]: 0 n (%)
Urinary tract infection, Total [4, 8]: 12 (16) n (%)
Vomiting, Grade 1 [4, 8]: 29 (38) n (%)
Vomiting, Grade 2 [4, 8]: 3 (4) n (%)
Vomiting, Grade 3 [4, 8]: 1 (1) n (%)
Vomiting, Grade 4 [4, 8]: 0 n (%)
Vomiting, Total [4, 8]: 33 (43) n (%)
Weight decreased, Grade 1 [4, 8]: 12 (16) n (%)
Weight decreased, Grade 2 [4, 8]: 5 (6) n (%)
Weight decreased, Grade 3 [4, 8]: 0 n (%)
Weight decreased, Grade 4 [4, 8]: 0 n (%)
Weight decreased, Total [4, 8]: 17 (22) n (%)
dose reductions for diarrhea ([4]; at the RP2D): 2 patients
dose reductions for rash ([4]; at the RP2D): 3 patients
grade 3 hyperglycemia ([4]; at the RP2D (75 mg qd), % of patients): 4%
patients withdrawn as a result of an AE ([4]; of 77 enrolled (17%), at study completion): 13 patients
recommended phase II dose (RP2D) ([4]; once-daily dosing, oral): 75 mg
maximum tolerated dose (MTD) ([4]; qd dosing): 75 mg
endometrial cancer patients with stable disease (SD) on therapy for more than 6 months ([5]; 75 mg qd): 4 patients
prostate cancer patients with stable disease (SD) on therapy for more than 6 months ([5]; 75 mg qd): 3 patients
partial responses (PRs) ([5]; RP2D 75 mg qd): two partial responses
patients withdrawn due to disease progression ([5]; of 77 enrolled (68%), at study completion): 52 patients
